# High-throughput results deposited in PubChem BioAssay by several laboratories.
# Hits are enriched below; roughly 3% of the tested compounds scored in any of these assays.
# Cardio protect = myocardial damage modulation in H9c2 cells; H9c2 cardiomyocytes, H2O2 injury protection, ATPLite, 2 h; 360,000 tested, 0.63% active; AID 588492; protection from H2O2 cell death, % at 20 µM;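 active means compounds giving at least 50% protection of heart cells from peroxide-induced death in the single-dose screen, raw or plate-pattern-corrected value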;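 further: 0% = DMSO wells with peroxide and 100% = DMSO wells without peroxide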
# SENP1 inh = inhibitors of human SENP1 SUMO protease catalytic domain | recombinant SENP1 catalytic domain, CyPet-SUMO1-YPet FRET cleavage | Q9P0U3 | 360,000 tested, 0.21% active | inhibition, % at 10 µM;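 active means inhibition at least 30% at 10 µM, raw YFP signal under a set limit, fluorescence ratio 0.5 to 1.5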;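 further: 0% = enzyme with DMSO and 100% = no enzyme wells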
#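 Assay system – human recombinant His6-tagged SENP1 catalytic domain enzyme · Input – SENP1 enzyme, 20 pM final · Buffer or medium – Tris pH 8 buffer plus EDTA, NaCl, BME, BSA, NP40, catalase · Schedule – 50 min reaction at room temperature · Technique – FRET read of cyan and yellow fluorescence · Control set – no-enzyme wells low, DMSO-plus-enzyme wells high control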
# Myeloid diff 2 = compounds promoting myeloid differentiation | ER-HoxA9 myeloid progenitors, lysozyme-GFP differentiation, flow cytometry | calls only at 10 µM | 360,000 tested, 1% active;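 active means normalized GFP-positive differentiation at or above the plate's own cutoff, the solvent-only control mean plus 3 SD; inconclusive means no clear call, values can overlap the other calls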;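 further: cells exposed to compound for four days before flow analysis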
# HNF4A DNA FP = change in binding of human HNF4 alpha to DNA; P41235; HNF4a-FITC DNA binding, fluorescence polarization, 1 h; activity change, % at 10 µM; 360,000 tested, 0.3% active; AID 1224865; in the data active means activity change above about 30%, passing the limit was not always enough
# DSG3 Ab inh = human desmoglein-3 autoantibody binding inhibition | DSG3-coupled beads, scFv-anti-DSG3-GFP binding, flow cytometry; active compounds read low | 310,000 tested, 0.48% active | AID 588358 | P32926 | binding (percent of control), % at 10 µM;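 active means binding more than 3 SD below its plate's average and above zero; inconclusive means below that plate limit but binding exactly zero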;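 further: hits lower antibody fragment binding to DSG3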
# Granule exo inh = lytic granule exocytosis inhibition | TALL-104 LAMP-1 surface exposure, flow cytometry; cells stimulated with thapsigargin and PMA | inhibition, % at 10 µM | 360,000 tested, 0.66% active;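 active means inhibition above about 55%, limit read from the data; inconclusive means no clear call, values can overlap the other calls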
# * = called active by the depositor; i = inactive; ? = inconclusive; . = no result shown; + = active, no number.
SMILES,Cardio protect,SENP1 inh,Myeloid diff 2,HNF4A DNA FP,DSG3 Ab inh,Granule exo inh
CCC(CC)C(=O)Nc1cc(C)c2c(=O)oc3ccccc3c2n1,71*,-39,i,-1,100,-4
COc1cc(/C=N/NC(=O)c2ccncc2)ccc1OC(=O)c1ccccc1Cl,74*,2,i,6,92,8
CN1CCN(c2ccc(-c3ccc4ccccc4n3)cc2)CC1,-37,-92,+,-3,54,14
CCOC(=O)Cc1csc(NC(=O)NC2(C(F)(F)F)Oc3cc(Cl)c(Cl)cc3O2)n1,57*,2,i,-1,.,0
Cc1nc(CCNC(=O)C2CCC(=O)N(Cc3cccc(F)c3)C2)sc1C (centres undefined),9,2,i,-4,.,-2
COc1ccc(N=C2S/C(=C\c3ccc(OCC(=O)O)cc3)C(=O)N2CCc2c[nH]c3ccccc23)cc1,-5,1,i,-74,46*,2
COc1ccc(Cl)cc1Nc1nc(-c2sc(NC(=O)c3ccco3)nc2C)cs1,6,-18,i,14,100,-2
CCCN1C(=O)/C(=C/c2ccco2)SC1=Nc1ccc(OC)cc1,4,3,i,1,116,-1
CC(C)N(C(=O)CSc1ccc(S(=O)(=O)N2CCCCC2)cn1)C(C)C,-4,0,i,-2,109,-2
COc1ccc(-n2c(-c3cc(-c4ccccc4)sc3N)n[nH]c2=S)cc1,6,-4,i,9,113,91*
Cc1ccccc1N(C(=O)c1snc(C(N)=O)c1N)C(C(=O)NCc1ccccc1)c1ccc(O)cc1 (centres undefined),51*,-62,i,3,118,64*
COc1ccc(NC(=O)CCc2ccccc2)cc1S(=O)(=O)N1CCCCC1,0,1,i,1,.,3
CC(=O)N1C2=CCCC3CCCCC23c2ccccc21 (centres undefined),-2,1,+,2,245,-1
COC(=O)c1ccc(C2SCC(=O)N2Cc2ccccc2)cc1 (centres undefined),4,2,i,4,94,-7
COc1cc(Cl)c(C)cc1NC(=O)CSc1nnc(CCC(=O)O)c(=O)[nH]1,10,1,i,4,108,-2
O=C(N/N=C/c1cc([N+](=O)[O-])ccc1O)C1CCCCC1,52*,1,i,2,99,-2
Cc1ccc(-c2n[nH]c(=O)c3ccccc23)cc1S(=O)(=O)NCCO,76*,2,i,-5,.,-1
O=C(O)c1cccc(NC(=O)c2cccc(S(=O)(=O)N3CCCCC3)c2)c1,1,3,i,2,126,-1
Nc1ccc2nc(SCC(=O)c3ccccc3)sc2c1,2,16,i,3,92*,1
CCOC(=O)Cn1c(-c2ccccc2)cc(SC)c(C#N)c1=O,-4,-1,.,-3,87,61*
Nc1c(N2CCCC2)cc(Cl)c2nonc12,-12,61*,i,-4,99,5
COc1ccc(/C=N/NC(=O)CSc2n[nH]c(=O)[nH]c2=O)cc1,-3,1,i,3,103,6
Cc1cccn2c(=O)c(C=O)c(NCc3ccccc3)nc12,-2,-2,+,3,100,-2
O=c1c2ccccc2nc(/C=C/c2cc(Br)ccc2O)n1CCCO,50*,77,i,-1,94,4
COc1cccc(-c2ccc(C3=CC(=O)CC(C)(C)C3=O)cc2)c1OC,-13,2,i,-2,100,-10
CC(=O)N1Cc2cc(C(=O)NCC(F)(F)F)nc(-c3cccc(-c4cc5ccccc5o4)c3)c2[C@@H]1CCO,.,0,i,-1,.,0
COc1ccc(NC(=O)CSc2nnnn2Cc2ccccc2)cc1,-5,3,i,4,65*,-2
COc1ccc(NCC(=O)N/N=C(\C)c2cc3ccccc3o2)cc1,-15,0,i,1,95,0
CCOc1cc(/C=N/NC(=O)c2ccc3c(c2)OCCO3)cc(Br)c1O,-2,-6,i,11,112,-18
